Data reported in ChEMBL document CHEMBL3124885, “Discovery of 7-tetrahydropyran-2-yl chromans: β-site amyloid precursor protein cleaving enzyme 1 (BACE1) inhibitors that reduce amyloid β-protein (Aβ) in the central nervous system” (J Med Chem, 2014).
In brackets after ≈: the same amount, converted by molar mass.

How the values were obtained:
[1] = Drug uptake in cynomolgus monkey CSF at 0.5 mg/kg, iv and 100 mg/kg, po measured at 2 hrs; assay type: ADME, organism-based, Macaca fascicularis, Cerebrospinal fluid; settings: read-out: Drug uptake
Method in brief: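 Female cynomolgus monkeys, 3 per dosing route; iv formulation PEG400/EtOH/water (40/10/50) solution; oral suspension in 1% CMC, 0.5% Tween 80, 5 mM citrate buffer; CSF concentration measured.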

[2] = Fraction unbound in Hartley guinea pig brain at 60 mg/kg, po measured at 1 hr; assay type: ADME, organism-based, Cavia porcellus; set-up: dose 60 mg/kg, route oral; settings: in vivo
[3] = Ratio of unbound drug level in brain to plasma in Hartley guinea pig at 60 mg/kg, po measured at 1 hr; assay type: ADME, organism-based, Cavia porcellus; set-up: dose 60 mg/kg, route oral; settings: brain and plasma (unbound), read-out: K(p,uu,brain)
Method in brief: (§1)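 Male Hartley guinea pigs given single oral doses of 30, 60 or 100 mg/kg in 1% CMC/0.5% Tween/5 mM citrate in H₂O, 6–8 animals per cohort. Plasma, brain and CSF sampled at 1–12 h; free brain to free plasma ratio computed.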

[4] = test system: Plasma; assay: Unbound plasma concentration in Sprague-Dawley rat at 60 mg/kg, po measured at 8 hrs; assay type: ADME, organism-based; set-up: dose 60 mg/kg, route oral; settings: in vivo
Method in brief: (§2)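 Male Sprague-Dawley rats were given a single 60 mg/kg oral dose in 1% CMC/0.5% Tween/5 mM citrate in H₂O. Free plasma concentration was determined at 1, 3, 5, 8 and 12 h. Brain, CSF and CSF Aβ₁₋₄₀ were sampled at the same times.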

[5] = Fraction unbound in Hartley guinea pig brain at 60 mg/kg, po measured at 12 hrs; assay type: ADME, organism-based, Cavia porcellus; set-up: dose 60 mg/kg, route oral; settings: in vivo
[6] = Intrinsic clearance in Hartley guinea pig hepatocytes at 2 uM after 60 to 120 mins; assay type: ADME, cell-based, Cavia porcellus, Hepatocyte; settings: read-out: CLH
[7] = test system: Plasma; assay: Unbound plasma concentration in Sprague-Dawley rat at 60 mg/kg, po measured at 12 hrs; assay type: ADME, organism-based; set-up: dose 60 mg/kg, route oral; settings: in vivo; method in brief: as §2
[8] = Fraction unbound in Hartley guinea pig brain at 60 mg/kg, po measured at 3 hrs; assay type: ADME, organism-based, Cavia porcellus; set-up: dose 60 mg/kg, route oral; settings: in vivo
[9] = Clearance in Hartley guinea pig liver microsomes at 1 uM after 20 mins by LC-MS/MS analysis in presence of NADPH; assay type: ADME, Cavia porcellus, Microsome; settings: read-out: CLH
[10] = Drug uptake in Hartley guinea pig CSF at 60 mg/kg, po measured at 8 hrs; assay type: ADME, organism-based, Cavia porcellus, Cerebrospinal fluid; set-up: dose 60 mg/kg, route oral; settings: read-out: Drug uptake
Method in brief: (§3)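 Male Hartley guinea pigs, oral dosing (CMC/Tween/citrate suspension or PEG/EtOH/H₂O solution), six or eight animals per cohort; CSF drug concentration (nM) measured at each time point.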

[11] = Drug uptake in Hartley guinea pig CSF at 100 mg/kg, po measured at 3 hrs; assay type: ADME, organism-based, Cavia porcellus, Cerebrospinal fluid; set-up: dose 100 mg/kg, route oral; settings: read-out: Drug uptake; method in brief: as §3
[12] = Solubility of the compound at pH 7.2; assay type: physicochemical; settings: buffer
[13] = Cmax in cynomolgus monkey CSF at 100 mg/kg, po measured at 2 hrs; assay type: ADME, organism-based, Macaca fascicularis, Cerebrospinal fluid; set-up: dose 100 mg/kg, route oral
[14] = test system: Plasma; assay: Unbound plasma concentration in Sprague-Dawley rat at 60 mg/kg, po measured at 5 hrs; assay type: ADME, organism-based; set-up: dose 60 mg/kg, route oral; settings: in vivo; method in brief: as §2
[15] = Fraction unbound in Hartley guinea pig brain at 30 mg/kg, po measured at 3 hrs; assay type: ADME, organism-based, Cavia porcellus; set-up: dose 30 mg/kg, route oral; settings: in vivo
[16] = Unbound plasma concentration in Hartley guinea pig at 100 mg/kg, po measured at 3 hrs; assay type: ADME, organism-based, Cavia porcellus; set-up: dose 100 mg/kg, route oral; settings: in vivo
Method in brief: (§4)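 Male Hartley guinea pigs were dosed orally at 30, 60 or 100 mg/kg, with six or eight animals per cohort. The vehicle was either a suspension in 1% CMC/0.5% Tween/5 mM citrate in H₂O or a 40/10/50 PEG/EtOH/H₂O solution, depending on compound. Unbound plasma concentration was sampled at 1–12 h post-dose alongside brain, CSF and CSF Aβ₁₋₄₀.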

[17] = test system: Brain; assay: Fraction unbound in CD-1 mouse brain at 10 mg/kg, po measured at 1 hr; assay type: ADME, organism-based; set-up: dose 10 mg/kg, route oral; settings: in vivo
Method in brief: (§5)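 Male CD-1 mice, 3 per cohort, dosed 10 mg/kg orally; brains harvested at 1 and 4 h.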

[18] = Drug uptake in Sprague-Dawley rat CSF at 60 mg/kg, po measured at 3 hrs; assay type: ADME, organism-based, Cerebrospinal fluid; set-up: dose 60 mg/kg, route oral; settings: read-out: Drug uptake
Method in brief: (§6)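 Male Sprague−Dawley rats dosed orally at 60 mg/kg in 1% CMC/0.5% Tween/5 mM citrate in H₂O; CSF compound concentration (nM) at 1–12 h.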

[19] = test system: Plasma; assay: Unbound plasma concentration in Sprague-Dawley rat at 60 mg/kg, po measured at 3 hrs; assay type: ADME, organism-based; set-up: dose 60 mg/kg, route oral; settings: in vivo; method in brief: as §2
[20] = Fraction unbound in Hartley guinea pig brain at 60 mg/kg, po measured at 8 hrs; assay type: ADME, organism-based, Cavia porcellus; set-up: dose 60 mg/kg, route oral; settings: in vivo
[21] = Intrinsic clearance in cynomolgus monkey hepatocytes at 2 uM after 60 to 120 mins; assay type: ADME, cell-based, Macaca fascicularis, Hepatocyte; settings: read-out: CLH
[22] = Unbound plasma concentration in Hartley guinea pig at 60 mg/kg, po measured at 1 hr; assay type: ADME, organism-based, Cavia porcellus; set-up: dose 60 mg/kg, route oral; settings: in vivo; method in brief: as §4
[23] = Ratio of unbound drug level in brain to plasma in Hartley guinea pig at 30 mg/kg, po measured at 3 hrs; assay type: ADME, organism-based, Cavia porcellus; set-up: dose 30 mg/kg, route oral; settings: brain and plasma (unbound), read-out: K(p,uu,brain); method in brief: as §1
[24] = test system: Brain; assay: Fraction unbound in CD-1 mouse brain at 10 mg/kg, po measured at 4 hrs; assay type: ADME, organism-based; set-up: dose 10 mg/kg, route oral; settings: in vivo; method in brief: as §5
[25] = Ratio of unbound drug level in brain to plasma in Hartley guinea pig at 60 mg/kg, po measured at 8 hrs; assay type: ADME, organism-based, Cavia porcellus; set-up: dose 60 mg/kg, route oral; settings: brain and plasma (unbound), read-out: K(p,uu,brain); method in brief: as §1
[26] = Ratio of unbound drug level in brain to plasma in Sprague-Dawley rat at 60 mg/kg, po measured at 5 hrs; assay type: ADME, organism-based; set-up: dose 60 mg/kg, route oral; settings: brain and plasma (unbound), read-out: K(p,uu,brain)
Method in brief: (§7)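 Male Sprague–Dawley rats dosed 60 mg/kg po in 1% CMC/0.5% Tween/5 mM citrate in H₂O; plasma, brain and CSF taken at 1, 3, 5, 8 and 12 h; unbound plasma and brain levels and their ratio determined.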

[27] = Unbound plasma concentration in Hartley guinea pig at 60 mg/kg, po measured at 8 hrs; assay type: ADME, organism-based, Cavia porcellus; set-up: dose 60 mg/kg, route oral; settings: in vivo; method in brief: as §4
[28] = Drug uptake in Hartley guinea pig CSF at 30 mg/kg, po measured at 3 hrs; assay type: ADME, organism-based, Cavia porcellus, Cerebrospinal fluid; set-up: dose 30 mg/kg, route oral; settings: read-out: Drug uptake; method in brief: as §3
[29] = Fraction unbound in Hartley guinea pig brain at 100 mg/kg, po measured at 3 hrs; assay type: ADME, organism-based, Cavia porcellus; set-up: dose 100 mg/kg, route oral; settings: in vivo
[30] = Drug uptake in Sprague-Dawley rat CSF at 60 mg/kg, po measured at 5 hrs; assay type: ADME, organism-based, Cerebrospinal fluid; set-up: dose 60 mg/kg, route oral; settings: read-out: Drug uptake; method in brief: as §6
[31] = test system: Brain; assay: Fraction unbound in Sprague-Dawley rat brain at 60 mg/kg, po measured at 8 hrs; assay type: ADME, organism-based; set-up: dose 60 mg/kg, route oral; settings: in vivo; method in brief: as §7
[32] = Ratio of unbound drug level in brain to plasma in Hartley guinea pig at 60 mg/kg, po measured at 12 hrs; assay type: ADME, organism-based, Cavia porcellus; set-up: dose 60 mg/kg, route oral; settings: brain and plasma (unbound), read-out: K(p,uu,brain); method in brief: as §1
[33] = Drug uptake in Sprague-Dawley rat CSF at 60 mg/kg, po measured at 8 hrs; assay type: ADME, organism-based, Cerebrospinal fluid; set-up: dose 60 mg/kg, route oral; settings: read-out: Drug uptake; method in brief: as §6
[34] = test system: Brain; assay: Fraction unbound in Sprague-Dawley rat brain at 60 mg/kg, po measured at 12 hrs; assay type: ADME, organism-based; set-up: dose 60 mg/kg, route oral; settings: in vivo; method in brief: as §7
[35] = test system: Plasma; assay: Unbound plasma concentration in cynomolgus monkey at 0.5 mg/kg, iv and 100 mg/kg, po measured at 4 hrs; assay type: ADME, organism-based, Macaca fascicularis; settings: in vivo
Method in brief: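 Female cynomolgus monkeys, three per dosing route, received 0.5 mg/kg iv and 100 mg/kg po. Unbound plasma concentration was reported at 2 h and 4 h post-dose.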

[36] = Unbound plasma concentration in Hartley guinea pig at 60 mg/kg, po measured at 3 hrs; assay type: ADME, organism-based, Cavia porcellus; set-up: dose 60 mg/kg, route oral; settings: in vivo; method in brief: as §4
[37] = test system: Rattus norvegicus; assay: Hepatic clearance in Sprague-Dawley rat at 3 mg/kg, iv; assay type: ADME, organism-based, Liver; set-up: dose 3 mg/kg, route intravenous; settings: in vivo
Method in brief: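 Male Sprague–Dawley rats, 3 per cohort, iv 3 mg/kg in 30% captisol/5 mM citrate in saline; po 60 mg/kg in 1% CMC/0.5% Tween/5 mM citrate in H₂O.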

[38] = Unbound plasma concentration in Hartley guinea pig at 60 mg/kg, po measured at 5 hrs; assay type: ADME, organism-based, Cavia porcellus; set-up: dose 60 mg/kg, route oral; settings: in vivo; method in brief: as §4
[39] = Unbound plasma concentration in Hartley guinea pig at 30 mg/kg, po measured at 3 hrs; assay type: ADME, organism-based, Cavia porcellus; set-up: dose 30 mg/kg, route oral; settings: in vivo; method in brief: as §4

CN1C(=O)[C@]2(N=C1N)c1cc(-c3cccnc3F)ccc1O[C@H]1CCOC[C@@H]12
concentration at 2 h [1]: 110 nM | Drug uptake(free) [2]: 19 nM | Kp uu at 1 h [3]: 0.14 | Cp(f) [4]: 1700 nM | Drug uptake(free) [5]: 11 nM | CLint scaled at 2 µM [6]: 9.7 mL/min/kg | Cp(f) [7]: 960 nM | Drug uptake(free) [8]: 34 nM | CLint scaled at 1 µM [9]: 17 mL/min/kg | concentration at 8 h [10]: 1.6 nM | concentration at 3 h [11]: 56 nM | solubility [12]: 220 µg/mL (≈ 575 µM) | Cmax [13]: 120 nM | Cp(f) [14]: 2700 nM | Drug uptake(free) [15]: 9.5 nM | Cp(f) [16]: 38 nM | Drug uptake(free) [17]: 24 nM | concentration at 3 h [18]: 150 nM | Cp(f) [19]: 2200 nM | Drug uptake(free) [20]: 5.2 nM | CLint scaled at 2 µM [21]: 5.8 mL/min/kg | Cp(f) [22]: 140 nM | Kp uu at 3 h [23]: 1.6 | Drug uptake(free) [24]: 15 nM | Kp uu at 8 h [25]: > 1.7 | Kp uu at 5 h [26]: 0.029 | Cp(f) [27]: < 3 nM | concentration at 3 h [28]: 9.9 nM | Drug uptake(free) [29]: 50 nM | concentration at 5 h [30]: 200 nM | Drug uptake(free) [31]: 84 nM | Kp uu at 12 h [32]: > 3.7 | concentration at 8 h [33]: 130 nM | Drug uptake(free) [34]: 46 nM | Cp(f) [35]: 1700 nM | Cp(f) [36]: 23 nM | CLH [37]: 30 mL/min/kg | Cp(f) [38]: 7 nM | Cp(f) [39]: 5.8 nM
